# Source: PMC5933427 (Chemical Science, 2016)
# What was measured:
# LO2 = test: MTT cytotoxicity assay; format: cell-based; details: read-out: IC50 LO2, 48 h, human normal liver cells
# Outline: (§1)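 Cancer lines and normal LO2 cells were incubated with test compound for 48 h before viability was assessed. IC50 values reported as means ± SD.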
# PC3 = test: MTT cytotoxicity assay; format: cell-based, human; details: read-out: IC50 PC3, 48 h
# Outline: as §1
# A549/LO2 coculture = test: Co-culture model of A549 and LO2 cells, annexin V/PI; format: cell-based, human; details: 10 μM, 24 h, A549 Hoechst-prelabeled
# A549 cells [1] = test: Microarray gene chip analysis; format: cell-based, human; details: A549, 3 μM, 24 h
# HeLa = test: MTT cytotoxicity assay; format: cell-based, human; details: read-out: IC50 HeLa, 48 h
# Outline: as §1
# [2] = tested on: cisplatin-resistant A549 (A549R); test: MTT cytotoxicity assay; format: cell-based, human; details: for cross-resistance with cisplatin: cisplatin-resistant A549R cells; for IC50: read-out: IC50 A549R, 48 h, MTT
# Outline: as §1
# A549 cells [3] = test: Cell cycle analysis, PI flow cytometry; format: cell-based, human; details: A549, 2.5 μM, 24 h; control 57.4 ± 3.1%
# A549 cells [4] = test: MTT viability with z-VAD-fmk pretreatment; format: cell-based, human; details: A549, z-VAD-fmk 50 μM 2 h, then 24 h
# A549 cells [5] = test: MTT viability with NAC pretreatment; format: cell-based, human; details: A549, NAC 10 mM 1 h, then 24 h
# A549 cells [6] = test: Intracellular ROS detection, H2DCFDA flow cytometry; format: cell-based, human; details: A549, 10 μM, 6 h
# [7] = tested on: caspase-3/7 in A549 cells; test: Caspase-3/7 activity, Caspase-Glo assay; format: cell-based, human; details: A549, 10 μM, 12 h
# [8] = Lipophilicity, shake-flask log Po/w; format: physicochemical; details: octanol/water
# A549 cells [9] = test: MMP analysis, JC-1 flow cytometry; format: cell-based, human; details: A549, 10 μM, 6 h, control 6.6 ± 0.7%
# A549 cells [10] = test: Mitochondrial bioenergetics, Seahorse OCR; format: cell-based, human; details: for non-mitochondrial respiration: after rotenone/antimycin A; for ATP production (coupled respiration, OCR): oligomycin; for ATP production (coupled respiration, OCR) / basal OCR: versus control
# Outline: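 Oxygen consumption rate of treated A549 cells measured on a Seahorse XF24 analyser. Sequential injections: oligomycin 0.75 μM, FCCP 0.6 μM, then rotenone 0.5 μM plus antimycin A 0.5 μM. OCR normalised to protein by BCA assay. Basal respiration = basal OCR minus post-rotenone/antimycin OCR. ATP-linked respiration = basal minus post-oligomycin OCR. Non-mitochondrial respiration = OCR remaining after rotenone/antimycin.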
# MDB-MA-231 = test: MTT cytotoxicity assay; format: cell-based, human; details: read-out: IC50 MDB-MA-231, 48 h
# Outline: as §1
# A549 cells [11] = test: Annexin V/PI double staining, flow cytometry; format: cell-based, human; details: 24 h; for apoptotic cells: A549, 10 μM, control 1.4 ± 0.02%; for effect of NAC pre-treatment on apoptosis-inducing capability: A549, NAC 10 mM
# Outline: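 A549 cells treated with test compound for 24 h, then double-labelled with annexin V and PI and analysed by flow cytometry. Early apoptotic cells scored as annexin V-positive/PI-negative, and late apoptotic/necrotic cells as annexin V-positive/PI-positive. Both fractions were counted as apoptotic.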
# [12] = Stability of complex 2 by 1H NMR; format: physicochemical; details: DMSO-d6/D2O (v/v, 7/3), 37 °C
# [13] = biological target: bovine serum albumin (BSA) (Bos taurus, UniProt P02769); test: Emission enhancement upon binding with BSA; details: molar ratio BSA : Ir(III) 8 : 1
# A549 = test: MTT cytotoxicity assay; format: cell-based, human; details: 48 h; for IC50: read-out: IC50 A549, MTT
# Outline: as §1
# A549 cells [14] = test: Intracellular ATP quantification; format: cell-based, human; details: for intracellular ATP level: A549, 10 μM, 6 h, control 86.3 ± 1.0 nM; for impact on intracellular ATP levels: A549, 6 h, versus control cells
# Outline: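 A549 cells exposed for 6 h to vehicle or to test compound across several concentrations. Intracellular ATP content measured and reported in nM, relative to vehicle-treated control cells.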
# bovine serum albumin (BSA), sequence (P02769 25-607): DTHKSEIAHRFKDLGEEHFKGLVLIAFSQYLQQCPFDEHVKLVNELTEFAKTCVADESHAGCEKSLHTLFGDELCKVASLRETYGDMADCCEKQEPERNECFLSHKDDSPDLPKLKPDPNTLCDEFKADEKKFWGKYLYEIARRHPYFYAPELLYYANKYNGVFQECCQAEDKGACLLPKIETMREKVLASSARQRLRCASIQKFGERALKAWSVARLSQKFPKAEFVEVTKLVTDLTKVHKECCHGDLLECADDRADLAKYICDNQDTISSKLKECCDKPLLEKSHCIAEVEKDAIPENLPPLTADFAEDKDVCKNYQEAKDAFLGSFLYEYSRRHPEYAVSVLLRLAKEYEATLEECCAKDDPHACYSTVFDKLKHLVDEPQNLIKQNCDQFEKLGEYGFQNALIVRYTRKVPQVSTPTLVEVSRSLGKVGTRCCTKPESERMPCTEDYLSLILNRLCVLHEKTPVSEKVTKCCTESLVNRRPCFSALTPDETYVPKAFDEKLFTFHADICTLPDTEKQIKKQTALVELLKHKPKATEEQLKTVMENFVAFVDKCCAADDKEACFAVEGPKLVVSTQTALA
Compound,IC50 (LO2),IC50 (PC3),IC50 (HeLa),cross-resistance with cisplatin [2],IC50 [2],percentage of cells in the G0/G1 phase (A549 cells [3]),effect of z-VAD-fmk pre-treatment on antiproliferative activity (A549 cells [4]),effect of NAC pre-treatment on antiproliferative potency (A549 cells [5]),increase of mean fluorescent intensity (MFI) of DCF (A549 cells [6]),increase of caspase-3/7 activity [7],Lipophilicity (log Po/w) [8],percentage of cells with mitochondrial membrane depolarization (A549 cells [9]),non-mitochondrial respiration (A549 cells [10]),"ATP production (coupled respiration, OCR) (A549 cells [10])",basal OCR (A549 cells [10]),IC50 (MDB-MA-231),apoptotic cells (A549 cells [11]),effect of NAC pre-treatment on apoptosis-inducing capability (A549 cells [11]),IC50 (A549),impact on intracellular ATP levels (A549 cells [14]),other results
ClCc1ccnc(-c2cc(CCl)ccn2)c1.F[P-](F)(F)(F)(F)F.[Ir+3].[c-]1ccccc1-c1ccccn1.[c-]1ccccc1-c1ccccn1 [Complex 2],4.5 ± 0.3 µM,1.4 ± 0.1 µM,0.52 ± 0.04 µM,not cross-resistant with cisplatin,0.64 ± 0.04 µM,85.3 ± 4.4%,inhibits the antiproliferative activity,significantly diminishes,approximately 5.5 fold,approximately 1.6 fold,1.28,85.7 ± 1.7%,decrease,dose-dependent decrease,decrease,0.33 ± 0.02 µM,17.5 ± 0.8%,decreases the apoptosis-inducing capability,0.4 ± 0.02 µM,significant dose-dependent decrease,"selective killing of cancer cells in co-culture (A549/LO2 coculture): most of the A549 cells (blue nuclei) are stained positively by both annexin V and PI, while the LO2 cells are still viable; No. of down-regulated genes sets (p< 0.05, FC> 2) (A549 cells [1]): 715; No. of up-regulated genes sets (p< 0.05, FC> 2) (A549 cells [1]): 507; complex invariant (intact) ([12]; 48 h): about 98.5%; complex transformed (hydrolysis of chloromethyl groups) ([12]; 7 days): about 26.2%; emission enhancement upon binding with BSA [13]: ~11.6 fold; selectivity for cancerous A549 cells over noncancerous LO2 cells (A549; from IC50 values): ~11 fold; intracellular ATP level (A549 cells [14]): 30.2 ± 2.4 nM"
F[P-](F)(F)(F)(F)F.Fc1c[c-]c(-c2ccccn2)c(F)c1.Fc1c[c-]c(-c2ccccn2)c(F)c1.OCc1ccnc(-c2cc(CO)ccn2)c1.[Ir+3] [Complex 3],8.1 ± 0.5 µM,38 ± 1.9 µM,2.7 ± 0.2 µM,–,17.8 ± 1.4 µM,–,–,–,–,–,1.09,–,–,–,–,12.3 ± 1.1 µM,–,–,16.8 ± 1.2 µM,not obvious,–
ClCc1ccnc(-c2cc(CCl)ccn2)c1.F[P-](F)(F)(F)(F)F.Fc1c[c-]c(-c2ccccn2)c(F)c1.Fc1c[c-]c(-c2ccccn2)c(F)c1.[Ir+3] [Complex 4],1.5 ± 0.1 µM,1.04 ± 0.09 µM,1.8 ± 0.1 µM,not cross-resistant with cisplatin,0.74 ± 0.05 µM,88.8 ± 5.2%,inhibits the antiproliferative activity,significantly diminishes,~13.7 fold,~1.7 fold,2.12,82.4 ± 7.6%,decrease,dose-dependent decrease,decrease,0.66 ± 0.05 µM,61.5 ± 1.1%,decreases the apoptosis-inducing capability,0.21 ± 0.02 µM,significant dose-dependent decrease,intracellular ATP level (A549 cells [14]): 20.2 ± 3.3 nM
"N.N.[Cl][Pt][Cl] [Cisplatin, reference compound]",26.9 ± 1.9 µM,23.8 ± 2 µM,18.8 ± 1.4 µM,–,120 ± 6.5 µM,–,–,–,–,–,–,–,–,–,–,27.5 ± 2.5 µM,–,–,22.4 ± 2 µM,–,–
F[P-](F)(F)(F)(F)F.OCc1ccnc(-c2cc(CO)ccn2)c1.[Ir+3].[c-]1ccccc1-c1ccccn1.[c-]1ccccc1-c1ccccn1 [Complex 1],> 100 µM,> 100 µM,10 ± 0.9 µM,–,42.2 ± 2.7 µM,–,–,–,–,–,0.23,–,–,–,–,24.5 ± 1.9 µM,–,–,24 ± 2 µM,not obvious,–
